The values that follow come from ChEMBL document CHEMBL4665889, “Design, Synthesis, and Pharmacological Characterization of a Neutral, Non-Prodrug Thrombin Inhibitor with Good Oral Pharmacokinetics” (J Med Chem, 2020).

Each structure is given as a SMILES string. Calls of active or inactive are those of the source. No cut-off for these calls is given here.

Data set [1] deals with Plasma. The data set can be described thus: Anticoagulation activity in human plasma assessed as drug level causing doubling of APTT incubated for 3 mins. It counts as functional. Particulars: 0.05 h.
Data set [2] is described as follows: Tmax in orally dosed healthy human. The data set is classed as ADME, organism-based. Particulars: in vivo, po.
Data set [3] can be described thus: Inhibition of thrombin in dog plasma. It counts as cell-free. The settings on record: Canis lupus familiaris.
Data set [4] concerns Rattus norvegicus. Put plainly: Antithrombotic activity in HsdCpd:WU rat model of arteriovenous shunt model assessed as reduction in thrombus weight at 0.6 to 6 mg/kg/hr, iv. It counts as functional, organism-based. The settings on record: dose mg/kg/hr 0.6-6. Put shortly:
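Fasting male HsdCpd:WU rats, 300−350 g, anesthetized with Inactin (150−180 mg/kg). Jugular vein and carotid artery linked by a 10 cm PE 60 shunt. Shunt opened 20 min after iv bolus for 15 min; thrombus on nylon thread weighed.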

For data set [5], the target named is Coagulation factor XI (Homo sapiens) (UniProt P03951). The data set can be described thus: Inhibition of purified human plasma factor-11a up to 20 uM using Boc-Glu(OBzl)-Ala-Arg-AMC substrate incubated for 30 mins by fluorescence based assay. The settings on record: dose microM <=20, time 30.0 min. Put shortly:
(§1)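 Final levels: thrombin 0.02 nM; FXa 1.3 nM; FXIa 0.15 nM; plasmin 1.2 nM (substrate 50 μM); tPA 2 nM; kallikrein 0.2 nM; trypsin 0.1 nM; other AMC substrates 5 μM. FVIIa 0.5 pM coupled with tissue factor, factor X 12 nM, FXa substrate 50 μM.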

For data set [6], the target named is Trypsin (Homo sapiens) (UniProt P07477+P07478+P35030). The data set can be described thus: Inhibition of purified human plasma trypsin up to 20 uM using Boc-Ile-Glu-Gly-Arg-AMC substrate incubated for 30 mins by fluorescence based assay. The data set is classed as protein assay. The settings on record: dose microM <=20, time 30.0 min. In a few lines:
as §1

Data set [7] has as its system Plasma. The data set can be described thus: Anticoagulation activity in human plasma assessed as drug level causing doubling of prothrombin time incubated for 3 mins. It counts as functional. The settings on record: 0.05 h. Put shortly:
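Citrated human plasma (0.11 M citrate 1:9, spun ~4000g 15 min) incubated with compound at 37 °C for 3 min. Clotting started with thromboplastin and time to coagulation recorded. Value is the concentration doubling clotting time (PT or aPTT).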

Data set [8] concerns the target T1, Nuclear receptor subfamily 1 group I member 2 (Homo sapiens, UniProt O75469).
T1 sequence (O75469 whole entry): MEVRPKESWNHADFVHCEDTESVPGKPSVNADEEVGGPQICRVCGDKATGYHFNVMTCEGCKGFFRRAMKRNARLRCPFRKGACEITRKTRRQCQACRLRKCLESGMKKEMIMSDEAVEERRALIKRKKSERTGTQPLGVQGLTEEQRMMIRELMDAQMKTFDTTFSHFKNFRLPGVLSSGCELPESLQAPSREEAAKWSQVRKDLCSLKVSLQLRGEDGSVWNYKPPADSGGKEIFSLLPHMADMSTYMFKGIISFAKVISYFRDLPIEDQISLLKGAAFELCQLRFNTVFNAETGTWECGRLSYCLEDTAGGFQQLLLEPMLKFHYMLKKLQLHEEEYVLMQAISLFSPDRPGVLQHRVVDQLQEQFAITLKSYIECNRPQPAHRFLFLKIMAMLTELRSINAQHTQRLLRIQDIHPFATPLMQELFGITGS
Put plainly: Activation of human PXR expressed in human HepG2 cells. It counts as ADME, cell-based. In a few lines:
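HepG2 cells transiently co-transfected with human PXR and a luciferase reporter under the human CYP3A4 promoter, 48 h before readout. 24 h after seeding, 1:3 serial dilutions (2 nM to 50 μM, 0.5% DMSO) added. Luminescence normalized to rifampicin (100%) and DMSO (0%). MEC is the lowest concentration raising signal above 4-fold SD of DMSO background.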

Data set [9] addresses Tissue-type plasminogen activator (Homo sapiens) (UniProt P00750). The data set can be described thus: Inhibition of purified human plasma tPA up to 20 uM using CH3SO2-DPhe-Gly-Arg-AMC substrate incubated for 30 mins by fluorescence based assay. Particulars: dose microM <=20, time 30.0 min. Put shortly:
as §1

Data set [10] in a line: Volume of distribution at steady state in Wistar Hannover rat at 0.3 to 0.5 mg/kg, iv by LC-MS/MS analysis. The data set is classed as ADME, organism-based. Particulars: in vivo, dose 0.3-0.5 mg/kg, time <=24 hrs, read-out: Vdss. Put shortly:
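Male Wistar Hannover rats, catheterized under isoflurane; one day later iv injection into lateral tail vein at 0.3 to 0.5 mg/kg in plasma containing 2% DMSO. Blood sampled via catheter from 0.033 to 24 h. Plasma precipitated with acetonitrile, analysed by LC-MS/MS (10 mM ammonium acetate pH 3.0/acetonitrile gradient). PK parameters calculated from plasma concentrations.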

Data set [11] is described as follows: Clearance in Wistar rat hepatocytes at 1 uM incubated up to 90 mins by LC-MS/MS analysis. The data set is classed as ADME, cell-based, Hepatocyte. The settings on record: Wistar. Put shortly:
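Fresh male Wistar rat hepatocytes, 1 × 10⁶ viable cells/mL, in Williams' medium E at 37 °C, pH 7.4, with 1 μM substrate and <1% acetonitrile. Samples at 2–90 min quenched in acetonitrile and analysed by LC-MS/MS.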

Data set [12] in a line: Terminal half-life in orally dosed healthy human. The data set is classed as ADME, organism-based. The settings on record: in vivo, po, read-out: beta t1/2 (converted).
Data set [13] in a line: Permeability from apical to basolateral side in human Caco2 cells incubated for 2 hrs by LC-MS/MS analysis. The data set is classed as ADME, cell-based. Particulars: Caco-2. In a few lines: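 Caco-2 cells grown 15 d on 0.4 μm inserts, TEER ≥600 Ω. Compound (DMSO stock diluted 100-fold) in HBSS pH 7.4 with 10 mM HEPES and 20 mM glucose, added apically or basolaterally. Incubated 2 h at 37 °C and analysed by LC-MS/MS. Papp = (Vr/P0)·(1/S)·(P2/t); mean and SD.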

The target of data set [14] is Coagulation factor X (Homo sapiens) (UniProt P00742). The data set can be described thus: Inhibition of purified human plasma factor-10a up to 20 uM using Boc-Ile-Glu-Gly-Arg-AMC substrate incubated for 30 mins by fluorescence based assay. Particulars: dose microM <=20, time 30.0 min. In a few lines: as §1
Sequence of Coagulation factor X (Homo sapiens) (P00742 41-179 limits assumed): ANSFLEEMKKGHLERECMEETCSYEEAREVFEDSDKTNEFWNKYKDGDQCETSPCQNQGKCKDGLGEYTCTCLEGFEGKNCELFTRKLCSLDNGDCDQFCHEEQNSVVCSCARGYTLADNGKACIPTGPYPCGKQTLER
Sequence of Coagulation factor X (Homo sapiens) (P00742 235-488 limits assumed): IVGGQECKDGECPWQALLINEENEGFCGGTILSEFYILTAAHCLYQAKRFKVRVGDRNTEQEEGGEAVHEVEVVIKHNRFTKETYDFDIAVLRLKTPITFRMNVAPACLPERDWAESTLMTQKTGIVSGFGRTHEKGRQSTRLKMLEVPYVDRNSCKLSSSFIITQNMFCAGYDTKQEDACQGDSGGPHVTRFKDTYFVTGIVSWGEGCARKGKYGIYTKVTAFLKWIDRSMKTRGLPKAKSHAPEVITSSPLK
The subject of data set [15] is Rattus norvegicus. The data set can be described thus: Antithrombotic activity in HsdCpd:WU rat thrombosis model with venous stasis assessed as reduction in thrombus weight at 1 to 10 mg/kg, po dosed 90 mins before thrombus induction measured after 15 mins. The settings on record: dose mg/kg 1-10, time 105.0 min. It counts as functional, organism-based. Put shortly:
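Anesthetized rats, n = 6−10 per dose group. Compound in PEG/water/glycerol or vehicle given by gavage 90 min before induction. Two loose sutures placed on vena cava below left renal vein; thromboplastin 0.5 mg/kg iv into femoral vein, sutures tied after 15 s. Segment removed 15 min later and thrombus weighed.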

Sequence of Coagulation factor XI (Homo sapiens) (P03951 19-387 limits assumed): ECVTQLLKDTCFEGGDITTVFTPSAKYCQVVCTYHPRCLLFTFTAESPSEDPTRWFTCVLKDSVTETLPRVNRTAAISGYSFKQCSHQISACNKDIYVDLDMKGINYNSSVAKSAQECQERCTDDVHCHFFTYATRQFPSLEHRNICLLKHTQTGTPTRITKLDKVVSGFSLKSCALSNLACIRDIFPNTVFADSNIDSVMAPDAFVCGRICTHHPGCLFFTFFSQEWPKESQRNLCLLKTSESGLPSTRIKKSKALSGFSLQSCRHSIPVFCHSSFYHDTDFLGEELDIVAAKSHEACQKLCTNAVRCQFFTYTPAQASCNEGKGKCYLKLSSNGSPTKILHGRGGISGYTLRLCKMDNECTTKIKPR
Sequence of Coagulation factor XI (Homo sapiens) (P03951 388-625 limits assumed): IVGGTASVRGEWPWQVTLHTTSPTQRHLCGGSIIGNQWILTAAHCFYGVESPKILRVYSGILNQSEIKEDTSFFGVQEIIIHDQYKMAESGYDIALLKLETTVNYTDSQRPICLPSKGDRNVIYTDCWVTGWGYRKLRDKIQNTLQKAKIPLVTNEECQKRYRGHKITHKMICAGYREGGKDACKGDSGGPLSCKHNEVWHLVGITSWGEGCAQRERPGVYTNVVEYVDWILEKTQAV
Sequence of Tissue-type plasminogen activator (Homo sapiens) (P00750 36-562 limits assumed): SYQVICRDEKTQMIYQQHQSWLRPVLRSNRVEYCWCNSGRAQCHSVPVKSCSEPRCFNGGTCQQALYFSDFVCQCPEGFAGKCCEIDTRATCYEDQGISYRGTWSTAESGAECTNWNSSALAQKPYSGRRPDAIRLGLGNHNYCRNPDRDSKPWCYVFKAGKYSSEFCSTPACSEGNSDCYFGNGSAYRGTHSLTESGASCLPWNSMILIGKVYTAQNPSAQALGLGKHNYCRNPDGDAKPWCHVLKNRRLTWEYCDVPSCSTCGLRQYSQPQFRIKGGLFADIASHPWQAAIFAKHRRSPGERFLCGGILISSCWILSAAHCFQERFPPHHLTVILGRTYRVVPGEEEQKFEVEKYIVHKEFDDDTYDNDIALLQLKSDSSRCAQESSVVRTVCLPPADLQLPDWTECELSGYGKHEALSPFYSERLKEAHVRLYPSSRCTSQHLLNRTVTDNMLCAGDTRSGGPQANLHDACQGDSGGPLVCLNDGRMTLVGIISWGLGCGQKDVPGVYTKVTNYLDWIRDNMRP

As to `COc1cc(C(=O)N2C[C@H](C)OC[C@@H]2CCO)cc2nc(N[C@H](CF)c3cccc(Cl)c3)oc12`, in [1], the 2aPTT came to 0.7 µM. Besides, the Tmax in data set [2] is 0.75 h. In data set [3], this molecule had an IC50 of 6.5 nM. Also, the Activity entry in data set [4] and in data set [15] was “Dose-dependent effect” throughout. Besides, the inhibition entry in data set [5], in [6], in data set [9] and in data set [14] was “inactive” in each case. Further, the 2PT in data set [7] was determined as 1.1 µM. For the same molecule, the MEC in [8] was 1.9 µM. Further, the Vd in data set [10] is 3.5 L/kg. For the same molecule, in data set [11], the CLhep predicted at 1 µM was 31.7 mL/min/kg. The half-life in data set [12] was 9.5 h. This molecule also gave a Papp A→B at 2 h in data set [13] of 13.1 ×10⁻⁶ cm/s.

By Tmax is commonly meant the time from dosing to the highest level. A word on the IC50: it is the midpoint of a concentration-inhibition curve. Lower therefore signals greater potency in that assay. Broadly, the Papp A→B is the apparent permeability from the apical to the basolateral side of a cell layer. Lower therefore signals poor permeation.
